# Experimental data gathered from unrelated publications.
# Lines come from different studies, so protocols differ.
# FLT3 D835Y: Receptor-type tyrosine-protein kinase FLT3 (FLT3, Homo sapiens, UniProt P36888, D835Y)
# FLT3 D835V: Receptor-type tyrosine-protein kinase FLT3 (FLT3, Homo sapiens, UniProt P36888, D835V)
# FLT3 R834Q: Receptor-type tyrosine-protein kinase FLT3 (FLT3, Homo sapiens, UniProt P36888, R834Q)
# FLT3: Receptor-type tyrosine-protein kinase FLT3 (FLT3, Homo sapiens, UniProt P36888)
# FLT3 K663Q: Receptor-type tyrosine-protein kinase FLT3 (FLT3, Homo sapiens, UniProt P36888, K663Q)
# FLT3 D835H: Receptor-type tyrosine-protein kinase FLT3 (FLT3, Homo sapiens, UniProt P36888, D835H)
# FLT3 autoinhibited: Receptor-type tyrosine-protein kinase FLT3, autoinhibited (FLT3, Homo sapiens, UniProt P36888)
# FLT3 N841I: Receptor-type tyrosine-protein kinase FLT3 (FLT3, Homo sapiens, UniProt P36888, N841I)
SMILES,target,assay,setting,quantity,value
Cc1ccc(NC(=O)c2ccc(C)c(C(F)(F)F)c2)cc1C#Cc1nn(C2CCC(O)CC2)c2ncnc(N)c12 (stereo not shown),FLT3 D835Y,"enzyme activity, inhibitor",10 µM,remaining activity,118%
Nc1ncnc2occ(-c3ccc(NC(=O)Nc4cc(C(F)(F)F)ccc4F)cc3)c12,FLT3 D835V,"cell-free assay, inhibitor",20 µM,remaining signal,0%
Cc1cnc(Nc2ccc(C(=O)N3CCC(N4CCCC4)CC3)cc2)nc1-c1cc2ccccc2s1,FLT3 R834Q,"binding, competition with immobilised ligand",1 µM,remaining binding,6.2%
CCCOc1ccc(OC)c(F)c1C(=O)c1ccc(C(=O)N[C@@H]2CNC[C@H]2NC(=O)c2ccc3[nH]ncc3c2)cc1,FLT3,"enzyme activity, inhibitor",10 µM,remaining activity,32%
O=C(c1ccc(Nc2ncc(Cl)c(-c3ccc(Cl)s3)n2)cc1)N1CCC(N2CCCC2)CC1,FLT3 K663Q,"binding, competition with immobilised ligand",1 µM,remaining binding,1.3%
N#CCCc1ccc2c(c1)-c1[nH]c3ccc([N+](=O)[O-])cc3c1CC(=O)N2,FLT3,cell-free assay,0.5 µM,remaining signal,15.1%
O=C(Nc1cnn(-c2csc(C(=O)NC3COC3)c2)c1)Nc1c(F)cccc1Cl,FLT3,"enzyme activity, inhibitor",5 µM,remaining activity,99.2%
O=C(NCCCN1CCOCC1)c1ccc(Nc2ncc(Cl)c(-c3ccc(Cl)s3)n2)cc1,FLT3 D835H,"binding, competition with immobilised ligand",1 µM,remaining binding,3.1%
CC(C)c1ccc(NC(=O)c2cccs2)c(-c2nc3ccccc3[nH]c2=O)c1,FLT3,"enzyme activity, inhibitor",1 µM,activity vs control,51%
O=C1Nc2ccc(Cl)cc2C1=Cc1cc(Cl)c(O)c(Cl)c1,FLT3,cell-free assay,0.5 µM,remaining signal,26.5%
O=C(NCCCN1CCOCC1)c1ccc(Nc2nccc(-c3cc4ccccc4s3)n2)cc1,FLT3,"binding, competition with immobilised ligand",1 µM,remaining binding,61%
N#CC1(c2ccccn2)CCN(Cc2cc(C(=O)N3CCCC3)c(=O)n3ccccc23)CC1,FLT3 D835Y,"cell-free assay, competition with immobilised ligand",1 µM,remaining binding,71%
Fc1cccc(-n2cnc3c(NCc4nc5c(F)c(F)ccc5[nH]4)nc(N4CCOCC4)nc32)c1,FLT3 D835H,"binding, competition with immobilised ligand",10 µM,binding vs control,42%
CN(c1nccc(-c2cnn3ncccc23)n1)C1CC1,FLT3 D835V,binding,1 µM,remaining binding,78%
Cc1[nH]c(/C=C2\C(=O)Nc3ccc(F)cc32)c(C)c1C(=O)N[C@H]1CCN(C(=O)N(C)C)C1,FLT3,"enzyme activity, inhibitor",1 µM,remaining activity,2%
O=C(c1cc2cc(O)ccc2[nH]1)c1cc2cc(O)ccc2[nH]1,FLT3,cell-free assay,0.5 µM,remaining signal,3.53%
Cc1cnc(-c2ccc(-c3ccc(NC(=O)Nc4c(F)cc(F)cc4F)cc3F)c3c2C(=O)NC3)[nH]1,"Receptor-type tyrosine-protein kinase FLT3 (FLT3, Homo sapiens, UniProt P36888, ITD)","enzyme activity, inhibitor","1 µM, 90 min",activity vs control,1.6%
O=C(c1ccc(Nc2nccc(-c3cc4ccccc4s3)n2)cc1)N1CCC(N2CCCC2)CC1,"Receptor-type tyrosine-protein kinase FLT3 (FLT3, Homo sapiens, UniProt P36888, F691L/ITD)","binding, competition with immobilised ligand",1 µM,remaining binding,19%
CN(C)c1ncc(F)c(-c2cnn3ncccc23)n1,FLT3 K663Q,binding,1 µM,remaining binding,100%
NS(=O)(=O)c1cc(NC(=O)Cc2ccccc2)ccc1Oc1cccc(Cl)c1,FLT3,"cell-free assay, competition with immobilised ligand",1 µM,remaining binding,100%
Cc1cnc(NC2CCOCC2)nc1-n1cnc(C(=O)NC(CN)c2cc(F)cc(Cl)c2)c1 (stereo not shown),FLT3 D835Y,"enzyme activity, inhibitor, radiometric",1 µM,remaining activity,105%
COc1cc(Nc2c(C#N)cnc3cc(OCCCN4CCN(C)CC4)c(OC)cc23)c(Cl)cc1Cl,FLT3,cell-free assay,0.5 µM,remaining signal,30.3%
O=C(NCCCC1CCCCC1)c1ccc(CNC(=O)c2cnn(-c3ccccc3)c2C(F)(F)F)cc1,FLT3 autoinhibited,"cell-free assay, competition with immobilised ligand",0.1 µM,remaining binding,100%
N[C@@H]1CCN(c2nccc(-c3cnn4ncccc34)n2)C1,FLT3 autoinhibited,binding,1 µM,remaining binding,100%
O=c1nc(-c2ccccn2)sc2ccccc12,FLT3 N841I,"binding, competition with immobilised ligand",1 µM,remaining binding,74%
O=C(c1ccc(Nc2ncc(Cl)c(-c3cc4ccccc4s3)n2)cc1)N1CCC(N2CCCC2)CC1,FLT3 R834Q,"binding, competition with immobilised ligand",1 µM,remaining binding,11%
NS(=O)(=O)c1cc(NC(=O)C2(c3ccccc3Cl)CC2)ccc1Oc1cccc(Cl)c1,FLT3 R834Q,"cell-free assay, competition with immobilised ligand",1 µM,remaining binding,100%
CC1CCCN1c1nccc(-c2cnn3ncccc23)n1 (stereo not shown),FLT3 R834Q,binding,1 µM,remaining binding,100%
C[C@H](c1ccnc(Nc2nc3ccc(-c4cc(N(C)C)ncn4)cc3[nH]2)c1)N1CCN(C(=O)CC(F)(F)F)CC1,FLT3,"cell-free assay, competition with immobilised ligand",0.1 µM,remaining binding,67%
CCN(CC)CCNC(=O)c1c(C)[nH]c(/C=C2\C(=O)Nc3ccc(F)cc32)c1C,FLT3,"enzyme activity, inhibitor",0.1 µM,remaining activity,1%
F[C@@H]1CCN(c2nccc(-c3cnn4ncccc34)n2)C1,FLT3,binding,1 µM,remaining binding,81%
CN([C@@H]1CCc2c(CC(=O)O)c3cc(S(C)(=O)=O)ccc3n2C1)S(=O)(=O)c1ccc(F)cc1,FLT3 N841I,"cell-free assay, competition with immobilised ligand",1 µM,remaining binding,100%
COc1ncc2cc3ccccc3nc2c1C#N,FLT3,"cell-free assay, competition with immobilised ligand",5 µM,remaining binding,91%
C[C@H]1CCN(c2nccc(-c3cnn4ncccc34)n2)C1,FLT3 D835Y,binding,1 µM,remaining binding,81%
CCCCN(CCCC)C(=O)CN1C[C@H](c2cc(OC)c3c(c2)OCO3)[C@@H](C(=O)O)[C@@H]1CC(C)(C)CCC,FLT3 N841I,"cell-free assay, competition with immobilised ligand",1 µM,remaining binding,100%
Cc1ccc(C(=O)Nc2ccc(CN3CCN(C)CC3)c(C(F)(F)F)c2)cc1C#Cc1cnc2cccnn12,FLT3 N841I,"enzyme activity, inhibitor",23.5 nM,remaining activity,0%
c1cnn2ncc(-c3ccnc(N4CCC45COC5)n3)c2c1,FLT3 D835Y,binding,1 µM,remaining binding,62%
